Measurements taken from ChEMBL document CHEMBL3217694, “Diaryl- and triaryl-pyrrole derivatives: inhibitors of the MDM2-p53 and MDMX-p53 protein-protein interactions†Electronic supplementary information (ESI) available: Experimental details for compound synthesis, analytical data for all compounds and intermediates. Details for the biological …” (Medchemcomm, 2013).
Activity calls are given as the source filed them. No cut-off for these calls is given here.

Experiments:
[1] = molecular target: T1, E3 ubiquitin-protein ligase Mdm2/Cellular tumor antigen p53/Protein Mdm4 (Homo sapiens) (UniProt P04637+Q00987+O15151); test: Inhibition of MDM2/MDMX-p53 interaction in human A2780 cells expressing wild-type p53 assessed as induction of p53 protein expression at 0.2 to 5 uM after 4 hrs by western blot analysis; type: cell-based
T1 sequence (O15151 whole entry, looked up): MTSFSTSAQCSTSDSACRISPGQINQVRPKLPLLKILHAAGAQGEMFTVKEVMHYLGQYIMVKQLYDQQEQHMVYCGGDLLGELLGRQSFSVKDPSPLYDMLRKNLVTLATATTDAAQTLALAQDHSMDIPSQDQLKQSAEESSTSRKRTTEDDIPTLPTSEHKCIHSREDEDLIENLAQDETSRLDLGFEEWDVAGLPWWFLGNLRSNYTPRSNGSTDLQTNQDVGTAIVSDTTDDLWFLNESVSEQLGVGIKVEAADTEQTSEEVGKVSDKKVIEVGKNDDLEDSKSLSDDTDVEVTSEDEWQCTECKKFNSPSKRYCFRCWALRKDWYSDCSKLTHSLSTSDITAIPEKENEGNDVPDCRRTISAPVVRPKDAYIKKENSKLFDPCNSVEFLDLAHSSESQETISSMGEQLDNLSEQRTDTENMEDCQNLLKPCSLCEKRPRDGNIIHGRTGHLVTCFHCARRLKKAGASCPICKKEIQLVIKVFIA
T1 sequence (P04637 whole entry, looked up): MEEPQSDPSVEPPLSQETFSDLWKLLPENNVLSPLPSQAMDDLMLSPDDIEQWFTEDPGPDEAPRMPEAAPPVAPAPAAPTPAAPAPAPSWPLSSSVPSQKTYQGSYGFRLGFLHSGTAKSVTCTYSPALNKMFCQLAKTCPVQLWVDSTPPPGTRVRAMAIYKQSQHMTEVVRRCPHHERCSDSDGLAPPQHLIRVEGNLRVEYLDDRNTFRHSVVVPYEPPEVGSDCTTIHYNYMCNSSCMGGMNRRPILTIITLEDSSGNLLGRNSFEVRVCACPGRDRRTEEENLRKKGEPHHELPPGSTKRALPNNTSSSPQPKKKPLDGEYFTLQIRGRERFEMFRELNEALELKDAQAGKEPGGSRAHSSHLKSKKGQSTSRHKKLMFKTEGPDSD
T1 sequence (Q00987 whole entry, looked up): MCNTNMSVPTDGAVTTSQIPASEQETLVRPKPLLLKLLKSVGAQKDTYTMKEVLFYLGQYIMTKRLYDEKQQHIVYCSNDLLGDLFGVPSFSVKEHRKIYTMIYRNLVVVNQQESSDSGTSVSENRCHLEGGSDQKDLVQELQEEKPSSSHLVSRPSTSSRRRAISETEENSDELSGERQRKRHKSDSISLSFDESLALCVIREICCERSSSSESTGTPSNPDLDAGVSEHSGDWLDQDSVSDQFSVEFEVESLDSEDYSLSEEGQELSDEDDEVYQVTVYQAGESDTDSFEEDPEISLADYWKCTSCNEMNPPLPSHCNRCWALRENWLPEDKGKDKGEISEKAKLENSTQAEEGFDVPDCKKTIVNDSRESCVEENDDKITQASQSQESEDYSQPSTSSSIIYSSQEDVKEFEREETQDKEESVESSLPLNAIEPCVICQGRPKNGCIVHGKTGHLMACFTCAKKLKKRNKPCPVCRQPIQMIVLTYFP
Summary of the method: (§1)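 Cell lines with defined MDM2 and p53 status were exposed to increasing compound concentrations for 4 h. p53 pathway activation (p53 and the p53-dependent proteins) was then detected by Western blotting of cell extracts.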

[2] = molecular target: T1, E3 ubiquitin-protein ligase Mdm2/Cellular tumor antigen p53/Protein Mdm4 (Homo sapiens); test: Inhibition of MDM2/MDMX-p53 interaction in human A2780 cells expressing wild-type p53 assessed as induction of p21 protein expression at 0.2 to 5 uM after 4 hrs by western blot analysis; type: cell-based; summary of the method: as §1
[3] = molecular target: T1, E3 ubiquitin-protein ligase Mdm2/Cellular tumor antigen p53/Protein Mdm4 (Homo sapiens); test: Inhibition of MDM2/MDMX-p53 interaction in human A2780 CP70 cells expressing p53 mutant gene assessed as induction of MDM2 protein expression at 0.2 to 5 uM after 4 hrs by western blot analysis; type: cell-based; summary of the method: as §1
[4] = molecular target: T1, E3 ubiquitin-protein ligase Mdm2/Cellular tumor antigen p53/Protein Mdm4 (Homo sapiens); test: Inhibition of MDM2/MDMX-p53 interaction in human SJSA-1 cells expressing amplified MDM2 and wild-type p53 assessed as induction of MDM2 protein expression at 5 uM after 4 hrs by western blot analysis; type: cell-based; summary of the method: as §1
[5] = molecular target: T1, E3 ubiquitin-protein ligase Mdm2/Cellular tumor antigen p53/Protein Mdm4 (Homo sapiens); test: Inhibition of MDM2/MDMX-p53 interaction in human A2780 CP70 cells expressing p53 mutant gene assessed as induction of p53 protein expression at 0.2 to 5 uM after 4 hrs by western blot analysis; type: cell-based; summary of the method: as §1
[6] = molecular target: T1, E3 ubiquitin-protein ligase Mdm2/Cellular tumor antigen p53/Protein Mdm4 (Homo sapiens); test: Inhibition of MDM2/MDMX-p53 interaction in human SJSA-1 cells expressing amplified MDM2 and wild-type p53 assessed as induction of p53 protein expression at 5 uM after 4 hrs by western blot analysis; type: cell-based; summary of the method: as §1
[7] = molecular target: T1, E3 ubiquitin-protein ligase Mdm2/Cellular tumor antigen p53/Protein Mdm4 (Homo sapiens); test: Inhibition of MDM2/MDMX-p53 interaction in human SJSA-1 cells expressing amplified MDM2 and wild-type p53 assessed as induction of p21 protein expression at 5 uM after 4 hrs by western blot analysis; type: cell-based; summary of the method: as §1
[8] = molecular target: T1, E3 ubiquitin-protein ligase Mdm2/Cellular tumor antigen p53/Protein Mdm4 (Homo sapiens); test: Inhibition of MDM2/MDMX-p53 interaction in human A2780 CP70 cells expressing p53 mutant gene assessed as induction of p21 protein expression at 0.2 to 5 uM after 4 hrs by western blot analysis; type: cell-based; summary of the method: as §1
[9] = molecular target: E3 ubiquitin-protein ligase Mdm2 (Homo sapiens, UniProt Q00987); test: Inhibition of MDM2-p53 interaction (unknown origin) by ELISA
Summary of the method: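 MDM2–p53 ELISA protein–protein binding assay; IC50 values were determined in follow-up concentration–response testing.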

[10] = molecular target: T1, E3 ubiquitin-protein ligase Mdm2/Cellular tumor antigen p53/Protein Mdm4 (Homo sapiens); test: Inhibition of MDM2/MDMX-p53 interaction in human A2780 cells expressing wild-type p53 assessed as induction of MDM2 protein expression at 0.2 to 5 uM after 4 hrs by western blot analysis; type: cell-based; summary of the method: as §1

Row | SMILES | inhibition [9] | further results
1 | O=C1NC(=S)N(c2ccccc2)C(=O)/C1=C/c1cc(-c2ccccc2)n(-c2ccc(Cl)cc2)c1-c1ccccc1 | Dose-dependent effect | inhibition [1]: inactive; inhibition [2]: Active; inhibition [3]: inactive; inhibition [4]: Active; inhibition [5]: inactive; inhibition [6]: Active; inhibition [7]: Active; inhibition [8]: inactive; inhibition [10]: Active
2 | N#Cc1ccc(-n2c(-c3ccccc3)cc(C=C3C(=O)NC(=S)NC3=O)c2-c2ccccc2)cc1 | Dose-dependent effect | –
3 | O=C1NC(=O)C(=Cc2cc(-c3ccccc3)n(-c3ccc([N+](=O)[O-])cc3)c2-c2ccccc2)C(=O)N1 | Dose-dependent effect | –
4 | Cc1ccc(N2C(=O)/C(=C\c3cc(-c4ccccc4)n(-c4ccc(Cl)cc4)c3-c3ccccc3)C(=O)N(c3ccccc3)C2=S)cc1C | Dose-dependent effect | –
5 | CC1(C)OC(=O)C(=Cc2cc(-c3ccccc3)n(-c3ccc(Br)cc3)c2-c2ccccc2)C(=O)O1 | Dose-dependent effect | –
6 | Cc1cc(C=C2C(=O)N(c3ccccc3)C(=S)N(c3ccccc3)C2=O)c(C)n1-c1ccc(Br)cc1 | Dose-dependent effect | –
7 | CCN1C(=O)C(=Cc2cc(-c3ccccc3)n(-c3ccc(Br)cc3)c2-c2ccccc2)C(=O)N(CC)C1=S | Dose-dependent effect | –
8 | N#Cc1ccc(-n2c(-c3ccccc3)cc(C=C3C(=O)NC(=O)NC3=O)c2-c2ccccc2)cc1 | Dose-dependent effect | –
9 | NC(=O)C(=Cc1cc(-c2ccccc2)n(-c2ccc(Cl)cc2)c1-c1ccccc1)C(N)=O | Dose-dependent effect | –
10 | Cc1cc(C=C2C(=O)NC(=S)NC2=O)c(C)n1-c1sc2c(c1C#N)CCCC2 | – | inhibition [1]: inactive; inhibition [2]: inactive; inhibition [3]: inactive; inhibition [4]: Active; inhibition [5]: inactive; inhibition [6]: Active; inhibition [7]: Active; inhibition [8]: inactive; inhibition [10]: inactive
11 | CC1(C)OC(=O)C(Cc2cc(-c3ccccc3)n(-c3ccc(Br)cc3)c2-c2ccccc2)C(=O)O1 | Dose-dependent effect | –
12 | O=C1NC(=O)C(=Cc2cc(-c3ccccc3)n(-c3ccc(Cl)cc3)c2-c2ccccc2)C(=O)N1 | Dose-dependent effect | –
13 | O=C(NCCO)C(=Cc1cc(-c2ccccc2)n(-c2ccc(Cl)cc2)c1-c1ccccc1)C(=O)NCCO | Dose-dependent effect | –
14 | Cc1ccc(-n2c(C)cc(/C=C3\C(=O)NC(=S)N(c4ccccc4)C3=O)c2C)cc1 | Dose-dependent effect | –
15 | CC(C)(C)c1cc(C=C2C(=O)NC(=S)NC2=O)c(-c2ccccc2)n1-c1ccc(Br)cc1 | Dose-dependent effect | –
16 | O=C1NC(=S)NC(=O)C1=Cc1cc(-c2ccccc2)n(-c2ccc(Br)cc2)c1C1CC1 | Dose-dependent effect | –
17 | O=C1NC(=S)NC(=O)C1=Cc1cc(C2CC2)n(-c2ccc(Br)cc2)c1-c1ccccc1 | Dose-dependent effect | –
18 | O=C(O)/C=C/c1cc(-c2ccccc2)n(-c2ccc(Cl)cc2)c1-c1ccccc1 | Dose-dependent effect | –
19 | CCN1C(=O)C(=Cc2cc(-c3ccccc3)n(-c3ccc(Cl)cc3)c2-c2ccccc2)C(=O)N(CC)C1=S | Dose-dependent effect | –

Row | SMILES | inhibition [9] | further results
20 | CN1C(=O)C(=Cc2cc(-c3ccccc3)n(-c3ccc(Cl)cc3)c2-c2ccccc2)C(=O)N(C)C1=S | – | IC50 [9]: ND(Insoluble)
21 | COC(=O)C(=Cc1cc(-c2ccccc2)n(-c2ccc(Cl)cc2)c1-c1ccccc1)C(=O)OC | Dose-dependent effect | –
22 | O=C1NC(=S)NC(=O)C1=Cc1cc(-c2ccccc2)n(-c2ccc(Cl)cc2)c1-c1ccccc1 | Dose-dependent effect | inhibition [1]: inactive; inhibition [2]: Active; inhibition [3]: inactive; inhibition [4]: Active; inhibition [5]: inactive; inhibition [6]: Active; inhibition [7]: Active; inhibition [8]: inactive; inhibition [10]: Active
23 | O=C1NC(=O)C(=Cc2cc(-c3ccccc3)n(-c3ccc(Br)cc3)c2-c2ccccc2)C(=O)N1 | Dose-dependent effect | –
24 | OCC(=Cc1cc(-c2ccccc2)n(-c2ccc(Cl)cc2)c1-c1ccccc1)CO | Dose-dependent effect | –
25 | CNC(=O)C(=Cc1cc(-c2ccccc2)n(-c2ccc(Cl)cc2)c1-c1ccccc1)C(=O)NC | Dose-dependent effect | –
26 | CCN1C(=O)C(=Cc2cc(-c3ccccc3)n(-c3ccc(Br)cc3)c2-c2ccccc2)C(=O)N(CC)C1=O | Dose-dependent effect | –
27 | O=C1NC(=S)N(c2cccc(Cl)c2)C(=O)/C1=C/c1cc(-c2ccccc2)n(-c2ccc(Cl)cc2)c1-c1ccccc1 | Dose-dependent effect | –
28 | O=C1NC(=S)NC(=O)C1=Cc1cc(-c2ccccc2)n(-c2ccc([N+](=O)[O-])cc2)c1-c1ccccc1 | Dose-dependent effect | –
29 | CC(C)(C)c1cc(C=C2C(=O)NC(=S)NC2=O)c(-c2ccccc2)n1-c1ccc(Cl)cc1 | Dose-dependent effect | –
30 | CC(C)(C)c1ccc(-n2c(-c3ccccc3)cc(C=C3C(=O)NC(=O)NC3=O)c2-c2ccccc2)cc1 | Dose-dependent effect | –
31 | Cc1ccc(-n2c(C)cc(C=C3C(=O)NC(=S)NC3=O)c2C)cc1 | Dose-dependent effect | –
32 | O=C1NC(=S)NC(=O)C1=Cc1cc(C2CC2)n(-c2ccc(Cl)cc2)c1-c1ccccc1 | Dose-dependent effect | –
33 | COc1ccc(-n2c(-c3ccccc3)cc(C=C3C(=O)NC(=O)NC3=O)c2-c2ccccc2)cc1 | Dose-dependent effect | –
34 | Cc1cc(C=C2C(=O)NC(=S)NC2=O)c(C)n1-c1ccc(Cl)cc1 | Dose-dependent effect | –
35 | O=C1NC(=S)NC(=O)C1=Cc1cc(-c2ccccc2)n(-c2ccc(Cl)cc2)c1C1CC1 | Dose-dependent effect | –
36 | Cc1cc(/C=C2\C(=O)NC(=S)N(c3ccccc3)C2=O)c(C)n1-c1ccc(Cl)cc1 | Dose-dependent effect | –
37 | CCOC(=O)c1ccc(-n2c(-c3ccccc3)cc(C=C3C(=O)NC(=S)NC3=O)c2-c2ccccc2)cc1 | Dose-dependent effect | –
